From ChEMBL document CHEMBL1133473, “Synthesis and antiviral activity of 4-benzyl pyridinone derivatives as potent and selective non-nucleoside human immunodeficiency virus type 1 reverse transcriptase inhibitors” (J Med Chem, 2000)
Several values for one entry are separate records, joined by “and”; a condition that tells them apart may be missing. Identical values can stand only once.

Key:
[1] = tested on: Human immunodeficiency virus 1; assay: Tested for cytotoxic concentration on HIV-I nevirapine resistant strain.; assay type: functional
Outline: (§1)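 CEM-SS cells, uninfected, cultured 5 days with compound. Compounds were taken from a DMSO solution at 10^-2 M (10^-3 M or lower if insoluble), diluted 1:100 in medium, then serially diluted in medium.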

[2] = tested on: Human immunodeficiency virus 1; assay: Tested for inhibitory concentration on HIV-I nevirapine resistant strain.; assay type: functional, organism-based
Outline: (§2)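 CEM-SS lymphocytic cells infected with 100 TCID50 of HIV-1 LAI, or of the nevirapine-resistant N119 strain carrying an RT codon 181 mutation. Virus adsorbed 30 min, unbound virus removed by two washes, then cells cultured 5 days with serial compound dilutions. Read-out: RT activity of particles released into the supernatant. IC50 from a computer median effect plot of dose-effect data.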

[3] = biological target: Human immunodeficiency virus type 1 reverse transcriptase (Human immunodeficiency virus 1, UniProt Q72547); assay: Tested for inhibitory concentration on HIV-1 Reverse transcriptase in the presence of poly(c)-oligo-(dG)
Outline: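 Recombinant HIV-1 RT purified from yeast, 20-50 nM. Reaction at 37 °C for 10 min in 50 mM Tris-HCl pH 8.0, 5 mM MgCl2, 4 mM DTT, 80 mM KCl, BSA, 0.48 A260 units/mL poly(C)-oligo(dG) (5:1), 2 µM dGTP plus [3H]dGTP. Stopped with cold 10% TCA plus 0.1 M pyrophosphate; precipitates filtered, scintillation counted. Compounds dissolved in DMSO.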

CEM-SS [4] = assay: Tested for inhibitory concentration on HIV-I Lai wild type in CEM-SS cell line; assay type: functional, cell-based; details: Homo sapiens; outline: as §2
CEM-SS [5] = assay: Tested for cytotoxic concentration on HIV-I Lai wild type in CEM-SS cell line; assay type: functional; details: Homo sapiens; outline: as §1
[6] = tested on: Human immunodeficiency virus 1; assay: Inhibitory concentration against HIV-1 AZTres.; assay type: functional, organism-based
Outline: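 AZT-resistant HIV-1 isolate A018 G910-6 tested in cell culture; virus production measured as RT activity of particles released into the culture supernatant.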

[7] = tested on: Human immunodeficiency virus 1; assay: Inhibitory concentration against HIV-1 Bal/Mono; assay type: functional, organism-based
Outline: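 Macrophage-tropic HIV-1 Bal in monocyte-derived macrophages kept serum-free in AIM V medium with 100 U/mL GM-CSF. Virus output measured as supernatant particle-associated RT activity.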

[8] = Inhibitory concentration against HIV-2 D 194; assay type: functional
Outline: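 Cell-based antiviral assay against this HIV-2 isolate. Compounds were dissolved in DMSO as 10^-2 M stocks, or 10^-3 M or lower when insoluble, diluted 1% in culture medium, then serially diluted in medium. Virus production was read as reverse transcriptase activity of particles released into the culture supernatant. IC50 was taken from a median-effect plot of the dose-effect data.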

[9] = tested on: Human immunodeficiency virus 1; assay: (§3) Selectivity index is the ratio of CC50 to IC50 against HIV-1 nevirapine resistant strain; assay type: functional
MT4 [10] = assay: Cytotoxicity against MT-4 cells infected with HIV-1 AZTres; assay type: functional; details: Homo sapiens
MT4 [11] = assay: Cytotoxicity against MT-4 cells infected with HIV-1 IIIB strain; assay type: functional; details: Homo sapiens
[12] = Cytotoxicity against Macrophages infected with HIV-1 Bal/Mono; assay type: functional; details: Human immunodeficiency virus 1
[13] = Cytotoxicity against PBMC cells infected with HIV-1 IIIB strain; assay type: functional; details: Human immunodeficiency virus 1, PBMC
[14] = Cytotoxicity against PBMC cells infected with HIV-2 D 194; assay type: functional; details: Human immunodeficiency virus 2, PBMC
[15] = tested on: Human immunodeficiency virus 1; assay: Selectivity index is the ratio of CC50 to IC50; assay type: functional
[16] = tested on: Human immunodeficiency virus 1; assay: Inhibitory concentration against HIV-1 IIIB strain; assay type: functional, organism-based
Outline: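 MT4 cells infected with HIV-1 IIIB; antiviral effect read as protection from virus-induced cytopathogenicity by MTT. Compounds taken from DMSO stock, diluted in culture medium.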

[17] = as §3; assay type: functional

CC(C)=CCN1Cc2cc(Cl)cc3[nH]c(=S)n(c23)C[C@@H]1C
CC50 [1]: > 10 µM | IC50 [2]: > 10 µM

Cc1c(Sc2ccccc2)n(COCc2ccccc2)c(=O)[nH]c1=O
IC50 [3]: 0.3 µM

CCc1c(C)[nH]c(=O)c(NC)c1Cc1cc(C)cc(C)c1
IC50 (CEM-SS [4]): 0.03 µM | CC50 (CEM-SS [5]): > 10 µM | IC50 [6]: 0.076 µM | IC50 [7]: 0.72 µM | IC50 [8]: > 10 µM | CC50 [1]: > 10 µM | IC50 [2]: 1.7 µM | SI [9]: >5.5 and >10 | CC50 (MT4 [10]): > 10 µM | CC50 (MT4 [11]): > 10 µM | CC50 [12]: > 10 µM | CC50 [13]: > 10 µM | CC50 [14]: > 10 µM | SI [15]: >333

CCc1cc(NCc2cc(C)c(C)cc2OC)c(O)nc1C
IC50 (CEM-SS [4]): 0.008 µM

CCc1c(C)nc(O)c(NC(=O)CNC(=O)OC(C)(C)C)c1Cc1cc(C)cc(C)c1
IC50 (CEM-SS [4]): 6.7 µM | CC50 (CEM-SS [5]): 86 µM | SI [15]: 12

CCOCn1c(Cc2cc(C)cc(C)c2)c(CC)c(=O)[nH]c1=O
IC50 (CEM-SS [4]): 0.0016 µM | CC50 (CEM-SS [5]): 207 µM | SI [15]: 130000

CCc1c(C)nc(O)c([N+](=O)[O-])c1Sc1cc(C)cc(C)c1
IC50 [2]: 0.26 µM

CCc1c(C)nc(O)c(N)c1C(O)c1cc(C)cc(C)c1 (centres undefined)
IC50 (CEM-SS [4]): 1 µM | CC50 (CEM-SS [5]): > 10 µM | IC50 [6]: 0.42 µM | IC50 [7]: 0.18 µM | IC50 [8]: > 10 µM | IC50 [16]: 3.4 µM and 0.69 µM | CC50 [1]: > 10 µM | IC50 [2]: 4.5 µM | SI [9]: >2 | CC50 (MT4 [10]): > 10 µM | CC50 (MT4 [11]): 10 µM | CC50 [12]: > 10 µM | CC50 [13]: > 10 µM | CC50 [14]: > 10 µM | SI [15]: >10

CCOCn1c(Cc2cc(C)cc(C)c2)c(C(C)C)c(=O)[nH]c1=O
IC50 (CEM-SS [4]): 0.0006 µM | CC50 (CEM-SS [5]): 43 µM | SI [15]: 72000

CCc1c(C)[nH]c(=O)c(NC=O)c1Cc1cc(C)cc(C)c1
IC50 (CEM-SS [4]): 0.003 µM | CC50 (CEM-SS [5]): > 10 µM | IC50 [6]: 0.071 µM | IC50 [7]: 0.021 µM | IC50 [8]: > 10 µM | CC50 [1]: > 10 µM | IC50 [2]: 2.9 µM | SI [9]: >3 | CC50 (MT4 [10]): > 10 µM | CC50 (MT4 [11]): > 10 µM | CC50 [12]: > 10 µM | CC50 [13]: > 10 µM | CC50 [14]: > 10 µM | IC50 [3]: 0.2 µM | SI [15]: >3333

CCc1c(C)nc(OC)c(NC(=O)C(C)(C)C)c1Cc1cc(C)cc(C)c1
IC50 (CEM-SS [4]): > 100 µM | CC50 (CEM-SS [5]): > 100 µM

CCc1c(C)nc(O)c(NC(=O)C(C)(C)C)c1C(C)(O)c1cc(C)cc(C)c1 (centres undefined)
IC50 (CEM-SS [4]): 12 µM | CC50 (CEM-SS [5]): > 100 µM | SI [15]: >8

Cc1cc(C)cc(Sc2c(C)cnc(O)c2NC=O)c1
IC50 (CEM-SS [4]): 6.6 µM | SI [15]: >15

CCc1c(C)nc(O)c(N)c1Cc1cc(C)cc(C)c1
IC50 (CEM-SS [4]): 0.017 µM | CC50 (CEM-SS [5]): > 10 µM | IC50 [6]: 4.35 µM | IC50 [7]: 0.13 µM | IC50 [8]: > 10 µM | IC50 [16]: 0.31 µM | IC50 ([16]; Human immunodeficiency virus 1): 0.5 µM | CC50 [1]: > 10 µM | IC50 [2]: 1 µM | CC50 (MT4 [10]): > 10 µM | CC50 (MT4 [11]): > 10 µM | CC50 [12]: > 10 µM | CC50 [13]: > 10 µM | CC50 [14]: > 10 µM | IC50 [3]: 0.1 µM | SI [17]: > 10 | SI [15]: >588

CCc1c(C)nc(O)c(NC(=O)CN)c1Cc1cc(C)cc(C)c1
IC50 (CEM-SS [4]): 0.018 µM | CC50 (CEM-SS [5]): > 100 µM | SI [15]: >5555

CCc1c(C)nc(OC)c(NC(=O)C(C)(C)C)c1C(OC(C)=O)c1cc(C)cc(C)c1 (centres undefined)
IC50 (CEM-SS [4]): 10 µM | CC50 (CEM-SS [5]): > 10 µM | SI [15]: >1

CCc1c(C)nc(O)c(N)c1C(=O)c1cc(C)cc(C)c1
IC50 (CEM-SS [4]): 0.006 µM | CC50 (CEM-SS [5]): > 10 µM | IC50 [6]: 0.025 µM | IC50 [7]: 0.017 µM | IC50 [8]: > 10 µM | IC50 [16]: 0.085 µM and 0.02 µM | CC50 [1]: > 10 µM | IC50 [2]: 1.3 µM | SI [9]: >7 | CC50 (MT4 [10]): > 10 µM | CC50 (MT4 [11]): > 10 µM | CC50 [12]: > 10 µM | CC50 [13]: > 10 µM | CC50 [14]: > 10 µM | IC50 [3]: 0.1 µM | SI [15]: >1666
